≈ marks a conversion by molar mass, not a printed value. Calls of active or inactive are those of the source. The calls are words filed in the database; no cut-off is given here.
Tests used:
Brevibacterium linens = assay: Antibacterial activity against Brevibacterium linens ATCC 9174 after 24 hrs by M7-A7 CLSI method; format: functional; conditions: ATCC 9174, 24 h
How it was run: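 Compounds dissolved in 100% DMSO at 5 mg/mL, then 1 mg/mL in 10% DMSO; serial dilutions in broth from 100 µg/mL final. B. linens: nutrient broth 24 h at 30 °C, inoculum 1 McFarland, 24 h with compounds. P. acnes: thioglycolate broth 72 h at 33 °C, inoculum 0.5 McFarland, 72 h anaerobic with compounds. MIC = lowest concentration with no visible growth, confirmed by A655.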

Skin fibroblast = assay: Stimulation of type 1 collagen output in human skin fibroblasts after at 10 to 100 ug/ml after 72 hrs by ELISA; format: functional
How it was run: (§1)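 Neonatal human dermal fibroblasts in high-glucose DMEM with 5% calf serum, 3 × 10³ cells/well, 72 h compound exposure. Conditioned media assayed for type I collagen by sandwich ELISA (affinity-purified antibodies, streptavidin/avidin-HRP, ABTS, 405 nm), quantified against a purified human collagen I standard curve. Expressed as % of untreated control. MAP and bFGF (15 ng/mL) served as positive controls.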

[1] = tested on: Mycobacterium tuberculosis; assay: Antituberculosis activity against Mycobacterium tuberculosis H37Rv by twofold serial dilution method; format: functional
How it was run: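 Classical two-fold test-tube serial dilution in Youmans' modified Proskauer–Beck liquid medium with 10% bovine serum. Inocula from 14-day cultures. Compounds in ethylene glycol, 10 mg/mL stock, geometric dilutions in medium; 3.1, 6.2, 12.5, 25, 50 and 100 µg/mL evaluated. Incubation at 37 °C. MIC = lowest concentration inhibiting growth relative to a compound-free tube. INH, PZA and RMP served as reference drugs.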

[2] = Growth inhibition of human skin fibroblasts at 100 ug/ml after 72 hrs by MTT assay; design: species or system Skin fibroblast; conditions: read-out: GI
How it was run: (§2)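 Neonatal human dermal fibroblasts in high-glucose DMEM with 5% cosmic calf serum, seeded 3 × 10³ cells/well and exposed to compounds for 72 h. MTT then added for 2.5 h; formazan solubilised in isopropanol and read at 550 nm; signal proportional to cell number.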

[3] = Growth inhibition of human skin fibroblasts at 10 ug/ml after 72 hrs by MTT assay; design: species or system Skin fibroblast; conditions: read-out: GI; how it was run: as §2
[4] = Stimulation of type 1 collagen output in human skin fibroblasts after at 100 ug/ml after 72 hrs by ELISA relative to control; format: functional, Skin fibroblast; how it was run: as §1

Compound	MIC (Brevibacterium linens)	Activity (Skin fibroblast)	MIC [1]	inhibition at 72 h, 100 ug/ml [2]	inhibition at 72 h, 10 ug/ml [3]	Activity [4]
S=c1[nH]nc(CCC2CCCCC2)[nH]1	> 100 µg/mL	inactive	50 µg/mL (≈ 237 µM)	–	–	–
S=c1[nH]nc(CCC2CCCCC2)o1	> 100 µg/mL	inactive	25 µg/mL (≈ 118 µM)	–	–	–
O=C(CCC1CCCCC1)NNC(=S)Nc1ccc(Cl)cc1	> 100 µg/mL	inactive	50 µg/mL (≈ 147 µM)	–	–	–
NNC(=O)c1ccncc1 [ISONIAZID]	–	–	0.5 µg/mL (≈ 3.65 µM)	–	–	–
c1ccc2nc3cc4[nH]c(CCC5CCCCC5)nc4cc3nc2c1	> 100 µg/mL	inactive	3.1 µg/mL (≈ 9.38 µM)	11%	0%	–
O=[N+]([O-])c1cc(Cl)cc2[nH]c(CCC3CCCCC3)nc12	> 100 µg/mL	–	12.5 µg/mL (≈ 40.6 µM)	18%	0%	166%
c1ccc2c(c1)ccc1nc(CCC3CCCCC3)[nH]c12	> 100 µg/mL	inactive	1.5 µg/mL (≈ 5.39 µM)	74%	16%	–
CNC(=S)NNC(=O)CCC1CCCCC1	> 100 µg/mL	inactive	50 µg/mL (≈ 205 µM)	–	–	–
O=C(CCC1CCCCC1)NN=C1SCCS1	> 100 µg/mL	inactive	50 µg/mL (≈ 184 µM)	–	–	–
CSC(=S)NNC(=O)CCC1CCCCC1	> 100 µg/mL	inactive	50 µg/mL (≈ 192 µM)	–	–	–
Cl.Cl.c1cc2nc(CCC3CCCCC3)[nH]c2cn1	> 100 µg/mL	inactive	25 µg/mL	0%	0%	–
C=CCn1c(CCC2CCCCC2)n[nH]c1=S	> 100 µg/mL	inactive	50 µg/mL (≈ 199 µM)	–	–	–
O=C(CCC1CCCCC1)NNC(=S)NC1CCCCC1	> 100 µg/mL	inactive	50 µg/mL (≈ 161 µM)	–	–	–
NC(=O)c1cnccn1 [PYRAZINAMIDE]	–	–	25 µg/mL (≈ 203 µM)	–	–	–
CC1(C)CNc2nnc(CCC3CCCCC3)n2C1	> 100 µg/mL	inactive	50 µg/mL (≈ 191 µM)	–	–	–
CSC(=NNC(=O)CCC1CCCCC1)SC	> 100 µg/mL	inactive	50 µg/mL (≈ 182 µM)	–	–	–
c1cnc2[nH]c(CCC3CCCCC3)nc2c1	> 100 µg/mL	inactive	25 µg/mL (≈ 109 µM)	41%	0%	–
S=c1[nH]nc(CCC2CCCCC2)n1C1CCCCC1	> 100 µg/mL	inactive	50 µg/mL (≈ 170 µM)	–	–	–
CO[C@H]1/C=C/O[C@@]2(C)Oc3c(C)c(O)c4c(O)c(c(/C=N/N5CCN(C)CC5)c(O)c4c3C2=O)NC(=O)/C(C)=C\C=C\[C@H](C)[C@H](O)[C@@H](C)[C@@H](O)[C@@H](C)[C@H](OC(C)=O)[C@@H]1C [RIFAMPIN]	–	–	1.2 µg/mL (≈ 1.46 µM)	–	–	–
Cn1c(CCC2CCCCC2)n[nH]c1=S	> 100 µg/mL	inactive	50 µg/mL (≈ 222 µM)	–	–	–
S=c1[nH]nc(CCC2CCCCC2)n1-c1ccc(Cl)cc1	> 100 µg/mL	inactive	50 µg/mL (≈ 155 µM)	–	–	–
C=CCNC(=S)NNC(=O)CCC1CCCCC1	> 100 µg/mL	inactive	50 µg/mL (≈ 186 µM)	–	–	–
Brc1cnc2[nH]c(CCC3CCCCC3)nc2c1	> 100 µg/mL	inactive	6.5 µg/mL (≈ 21.1 µM)	100%	17%	–

— ChEMBL document CHEMBL1926666, “Synthesis of novel 3-cyclohexylpropanoic acid-derived nitrogen heterocyclic compounds and their evaluation for tuberculostatic activity” (Bioorg Med Chem, 2012)
